These results are taken from PubChem BioAssay.

Molecules are shown by their SMILES. Active and inactive are the calls of the source.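 The calls were made as follows, unless noted: active = Her2 level under about 52% in both replicate screens, with viability over 70% of control (limit read from the data); inconclusive = Her2 under the limit in one screen only, or viability under 70%; inactive = Her2 level above the set limit.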

A short description of experiment [1]: Her2 expression decrease, cell viability multiplex – SKBR3 breast tumor cells, AlphaScreen, ATP viability, primary screen (AID 461).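 As to Her2 level: lower value means less Her2 protein in the cells.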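 As to viability: percent of carrier control wells set as 100% viability.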 As to conditions: SKBR3 Her2 protein level, 18-24 h, measured here: SKBR3 viability, ATP luminescence, at 10 µM. Background: Bead proximity is the source of the signal in Alpha formats.
Experiment [2] addresses Receptor tyrosine-protein kinase erbB-2 (Homo sapiens) (UniProt P04626). The description is as above. As to conditions: 18-24 h, at 10 µM, stronger effect = lower value.
Experiment [3] in a line: reduced viability of SK-BR-3 breast cancer cells – cell-based, 24 h, human, pilot screen (AID 572;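 active = viability at or below 10% of carrier control in both of two separate runs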;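 also: compound exposure lasted between 18 and 24 h rather than exactly 24 h; 100% = carrier-treated control wells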). Particulars: SK-BR-3 viability, CellTiter-Glo luminescence, at 10 µM, stronger effect = lower value.
Experiment [4] can be described thus: HUVEC growth inhibition – cell-based, human, primary screen (AID 575;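 active = viability at or below 30% in both replicate assays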;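 also: 100% = median of untreated cell wells with 0.1% DMSO on each plate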). As to conditions: HUVEC proliferation, CellTiter-Glo luminescence, 72 h; at 10 µM; stronger effect = lower value. Put shortly: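 Assay system: Primary human umbilical vein endothelial cells | Quantity: 1250 cells per well | Medium: Supplemented EBM, 2% fetal bovine serum | Detection: CellTiter-Glo luminescence measuring cellular ATP | Read-out: % viability vs DMSO wells | Plate: Collagen-coated 384-well format | Times: 72 h exposure, 37 °C, 5% CO2, 30 min RT equilibration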
In general terms: Cellular ATP, detected with luciferase, serves as a proxy for viable cell number.

A short description of experiment [5]: H69AR cell proliferation blockers – human, duplicate replicates, primary screen (AID 580;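 active = viability at or under a set limit in both replicates, limit being median viability minus 3 SD, cut at about 48% in these data, passing the limit was not always enough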;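 also: 100% = mean luminescence of untreated wells and 0% = no signal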). As to conditions: H69AR lung tumor cells viability, ATP luminescence, 72 h; at 10 µM; stronger effect = lower value.
Experiment [6] in a line: MRP1 drug-resistance reversers in H69AR cells – cell-based, doxorubicin co-treatment, pilot screen (AID 601;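 active = viability loss from added drug above about 55%, and viability with drug at most 40%, in both replicates, limit read from the data, passing the limit was not always enough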). As to conditions: CellTiter-Glo, 72 h, at 10 µM; for differential viability (reversal): stronger effect = higher value.
Experiment [7] is described as follows: yeast transport mutant growth inhibition pilot in 384-well plates, post-Golgi transport modulator project (AID 636; in the data active = inhibition above about 31%). Particulars: absorbance 615 nm, about 18 h, stronger effect = higher value.
Experiment [8] in a line: growth suppression of yeast trafficking mutant, preliminary HTS, modulators of trafficking downstream of Golgi apparatus project, 1536-format plate, OD 615 nm (AID 637; in the data active = inhibition above about 30%). As to conditions: yeast transport mutant growth, absorbance 615 nm, 18 h; stronger effect = higher value.
[9] abbreviates: H69AR cells + 2 uM doxorubicin, measured here: viability with 2 uM doxorubicin, stronger effect = lower value.
The mark [10] stands for this setting: H69AR cells, compound alone cytotoxicity.

Receptor tyrosine-protein kinase erbB-2 (Homo sapiens), sequence (P04626 whole entry, looked up): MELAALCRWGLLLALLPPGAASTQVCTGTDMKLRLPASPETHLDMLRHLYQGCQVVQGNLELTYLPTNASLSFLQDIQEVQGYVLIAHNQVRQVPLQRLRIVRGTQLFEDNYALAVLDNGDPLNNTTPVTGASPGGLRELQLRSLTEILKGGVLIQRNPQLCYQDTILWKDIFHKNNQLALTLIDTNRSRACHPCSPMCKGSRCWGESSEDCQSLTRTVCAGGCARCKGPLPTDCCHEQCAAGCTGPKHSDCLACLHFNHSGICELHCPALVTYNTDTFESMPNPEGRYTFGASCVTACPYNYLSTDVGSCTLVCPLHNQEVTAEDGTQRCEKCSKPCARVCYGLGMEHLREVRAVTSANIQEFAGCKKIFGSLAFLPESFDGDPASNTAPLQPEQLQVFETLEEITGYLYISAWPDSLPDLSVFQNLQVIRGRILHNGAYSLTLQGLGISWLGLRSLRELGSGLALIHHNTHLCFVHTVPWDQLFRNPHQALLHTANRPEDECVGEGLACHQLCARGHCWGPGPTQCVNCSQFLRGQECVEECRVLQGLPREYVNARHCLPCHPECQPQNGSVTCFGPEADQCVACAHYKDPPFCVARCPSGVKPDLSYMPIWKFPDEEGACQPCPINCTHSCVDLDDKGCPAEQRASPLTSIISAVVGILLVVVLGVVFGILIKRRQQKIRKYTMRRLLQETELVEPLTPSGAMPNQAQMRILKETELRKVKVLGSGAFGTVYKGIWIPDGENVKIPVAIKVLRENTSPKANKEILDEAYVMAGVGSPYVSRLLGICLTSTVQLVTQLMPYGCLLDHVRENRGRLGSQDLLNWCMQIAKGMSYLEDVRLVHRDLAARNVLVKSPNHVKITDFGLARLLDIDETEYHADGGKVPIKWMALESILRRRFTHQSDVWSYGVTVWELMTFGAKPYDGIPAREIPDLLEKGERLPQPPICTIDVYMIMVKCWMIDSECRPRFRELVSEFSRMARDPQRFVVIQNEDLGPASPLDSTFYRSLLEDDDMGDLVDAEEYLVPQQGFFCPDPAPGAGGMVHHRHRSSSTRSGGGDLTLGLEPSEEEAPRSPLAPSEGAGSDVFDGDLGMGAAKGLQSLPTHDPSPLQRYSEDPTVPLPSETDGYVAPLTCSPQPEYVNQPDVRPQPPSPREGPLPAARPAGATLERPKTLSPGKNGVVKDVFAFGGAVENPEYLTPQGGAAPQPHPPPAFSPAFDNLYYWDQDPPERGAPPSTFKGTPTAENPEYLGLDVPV

Broadly, the viability is a read-out of living cells in per cent, often relative to untreated cells. By inhibition is commonly meant the change of the read-out against control, counted positive when it falls. Regarding `Cc1cc(C(=O)Nc2ccccc2C#N)n(-c2ccccc2)n1`, the viability in experiment [1] is 97.5%; in experiment [3], 97.5% (inactive); in experiment [4] it was 92.8% (inactive); in experiment [5], 93.9% (inactive); in experiment [6] (setting [9]), 97%; in experiment [6] (setting [10]), 93.9%. For the same compound, the Her2 level in experiment [2] is 100% (inactive). For the same compound, in experiment [6] (H69AR cells + 2 uM doxorubicin), the differential viability (reversal) is -3.06% (inactive). Also, the inhibition in experiment [7] was 2.93% (inactive); in experiment [8], 0% (inactive).
As for `COc1cccc(-n2nc(C(=O)Nc3ccc4c(c3)OCO4)c3ccccc3c2=O)c1`, the viability was 109% in experiment [1]; 109% (inactive) in experiment [3]; 85.1% (inactive) in experiment [4]; 92.2% (inactive) in experiment [5]; 86.3% in experiment [6] (setting [9]); 92.2% in experiment [6] (setting [10]). The Her2 level in experiment [2] is 80.5% (inactive). Further, the differential viability (reversal) in experiment [6] (H69AR cells + 2 uM doxorubicin) is 5.91% (inactive). Moreover, the inhibition in experiment [7] was -2.16% (inactive); in experiment [8], -1.27% (inactive).
In the case of `O=C(OCc1cc2ccccc2[nH]c1=O)c1ccncc1`, the viability in experiment [1] is 90.5%; in experiment [3] it was 90.5% (inactive); in experiment [4], 76.4% (inactive); in experiment [5], 79.2% (inactive); in experiment [6] (setting [9]) it was 89.7%; in experiment [6] (setting [10]), 79.2%. Further, the Her2 level in experiment [2] was 89% (inactive). Besides, the differential viability (reversal) in experiment [6] (H69AR cells + 2 uM doxorubicin) was -10.5% (inactive). For the same compound, the inhibition is -4.34% (inactive) in experiment [7] and -2.74% (inactive) in experiment [8].
As for `COC(=O)c1[nH]c2ccccc2c1NC(=O)CN1CCC(C(N)=O)(N2CCCCC2)CC1`, the viability was 96% in experiment [1]; 96% (inactive) in experiment [3]; 101% (inactive) in experiment [4]; 93.2% (inactive) in experiment [5]; 87.8% in experiment [6] (setting [9]); 93.2% in experiment [6] (setting [10]). In addition, the Her2 level in experiment [2] was 97.5% (inactive). The differential viability (reversal) in experiment [6] (H69AR cells + 2 uM doxorubicin) was 5.43% (inactive). For the same compound, the inhibition in experiment [7] is 1.58% (inactive); in experiment [8] it was 0.49% (inactive).
For the compound `O=C(NCCCN1CCCC1=O)c1cncc(Br)c1`, the viability in experiment [1] is 97%; in experiment [3] it was 97% (inactive); in experiment [4], 98.5% (inactive); in experiment [5], 103% (inactive); in experiment [6] (setting [9]) it was 93%; in experiment [6] (setting [10]) it was 103%. Further, the Her2 level in experiment [2] was 83.5% (inactive). The differential viability (reversal) in experiment [6] (H69AR cells + 2 uM doxorubicin) was 10.1% (inactive). Moreover, the inhibition in experiment [7] was -6.67% (inactive); in experiment [8], 6.56% (inactive).
With `COc1cccc(OCc2nc3ccccc3[nH]2)c1`, the viability is 86.5% in experiment [1]; 86.5% (inactive) in experiment [3]; 101% (inactive) in experiment [4]; 95.8% (inactive) in experiment [5]; 88.3% in experiment [6] (setting [9]); 95.8% in experiment [6] (setting [10]). Also, the Her2 level in experiment [2] is 110% (inactive). The differential viability (reversal) in experiment [6] (H69AR cells + 2 uM doxorubicin) is 7.5% (inactive). Also, the inhibition in experiment [7] was -0.51% (inactive); in experiment [8], -5% (inactive).
`Cc1ccccc1NC(=O)C1Cc2ccccc2C(=O)O1` (stereo not given): the viability is 134% in experiment [1]; 134% (inactive) in experiment [3]; 116% (inactive) in experiment [4]; 98.7% (inactive) in experiment [5]; 91.2% in experiment [6] (setting [9]); 98.7% in experiment [6] (setting [10]). In experiment [2], the Her2 level is 112% (inactive). Further, in experiment [6] (H69AR cells + 2 uM doxorubicin), the differential viability (reversal) is 7.54% (inactive). Also, the inhibition was -4.93% (inactive) in experiment [7] and 3.23% (inactive) in experiment [8].
On to `CCn1c(=O)cc(SCC(=O)NCC2CCCO2)c2ccccc21` (stereo not given), for which the viability is 89% in experiment [1]; 89% (inactive) in experiment [3]; 88.7% (inactive) in experiment [4]; 87% (inactive) in experiment [5]; 78.4% in experiment [6] (setting [9]); 87% in experiment [6] (setting [10]). The Her2 level in experiment [2] is 87% (inactive). Besides, the differential viability (reversal) in experiment [6] (H69AR cells + 2 uM doxorubicin) is 8.63% (inactive). In addition, the inhibition in experiment [7] is -3.03% (inactive); in experiment [8] it was -7.27% (inactive).
Take `CC(C)OCCCNC(=O)c1cc2c(s1)CS(=O)(=O)C2`: the viability is 99% in experiment [1]; 99% (inactive) in experiment [3]; 90.3% (inactive) in experiment [4]; 94.6% (inactive) in experiment [5]; 96.1% in experiment [6] (setting [9]); 94.6% in experiment [6] (setting [10]). Further, in experiment [2], the Her2 level was 104% (inactive). For the same compound, in experiment [6] (H69AR cells + 2 uM doxorubicin), the differential viability (reversal) is -1.46% (inactive). Further, the inhibition was 1.03% (inactive) in experiment [7] and -8.5% (inactive) in experiment [8].
In the case of `CCOC(=O)C1=C(O)C(=O)N(c2ccc(S(N)(=O)=O)cc2)C1c1ccccc1` (stereo not given), the viability was 97.5% in experiment [1]; 97.5% (inactive) in experiment [3]; 96.7% (inactive) in experiment [4]; 96.7% (inactive) in experiment [5]; 95.2% in experiment [6] (setting [9]); 96.7% in experiment [6] (setting [10]). Also, in experiment [2], the Her2 level was 110% (inactive). Besides, in experiment [6] (H69AR cells + 2 uM doxorubicin), the differential viability (reversal) is 1.46% (inactive). For the same compound, the inhibition was -6.53% (inactive) in experiment [7] and -6.23% (inactive) in experiment [8].
`CC(C)c1ccc(S(=O)(=O)N2CCN(CCC(=O)Nc3ccc(N(C)C)cc3)CC2)cc1`: the viability in experiment [1] is 100%; in experiment [3], 100% (inactive); in experiment [4], 66.8% (inactive); in experiment [5] it was 60.6% (inactive); in experiment [6] (setting [9]), 20.4%; in experiment [6] (setting [10]), 60.6%. Further, the Her2 level in experiment [2] was 93% (inactive). Further, the differential viability (reversal) in experiment [6] (H69AR cells + 2 uM doxorubicin) is 40.2% (inactive). The figures for the inhibition in experiment [7] and in experiment [8] were -3.29% (inactive) and -4.67% (inactive), respectively.
`Brc1ccc(-c2csc(/N=C/N3CCOCC3)n2)cc1`: the viability in experiment [1] is 113%; in experiment [3], 113% (inactive); in experiment [4] it was 85% (inactive); in experiment [5], 97.6% (inactive); in experiment [6] (setting [9]), 92.5%; in experiment [6] (setting [10]), 97.6%. Further, the Her2 level in experiment [2] was 100% (inactive). The differential viability (reversal) in experiment [6] (H69AR cells + 2 uM doxorubicin) was 5.1% (inactive). In addition, the inhibition is -4.4% (inactive) in experiment [7] and -7.1% (inactive) in experiment [8].
On to `COc1ccc(CNC(=O)CN(C(=O)c2ccc(CN3CCOCC3)o2)C2CCCC2)cc1`, for which the viability is 124% in experiment [1]; 124% (inactive) in experiment [3]; 89% (inactive) in experiment [4]; 93.1% (inactive) in experiment [5]; 85.8% in experiment [6] (setting [9]); 93.1% in experiment [6] (setting [10]). Moreover, in experiment [2], the Her2 level is 84.5% (inactive). Besides, in experiment [6] (H69AR cells + 2 uM doxorubicin), the differential viability (reversal) was 7.3% (inactive). Also, the inhibition in experiment [7] is -1.87% (inactive); in experiment [8] it was 0.98% (inactive).
Turning to `COc1ccccc1CN1C(=S)SC(C)(C)C1NO` (stereo not given), the viability was 100% in experiment [1]; 100% (inactive) in experiment [3]; 73.8% (inactive) in experiment [4]; 98.3% (inactive) in experiment [5]; 89.6% in experiment [6] (setting [9]); 98.3% in experiment [6] (setting [10]). Further, the Her2 level in experiment [2] was 93.5% (inactive). In addition, the differential viability (reversal) in experiment [6] (H69AR cells + 2 uM doxorubicin) is 8.72% (inactive). Also, the inhibition in experiment [7] is -3.73% (inactive); in experiment [8], 2.42% (inactive).
Take `CCCCc1noc2c1/C(=N\O)CC(c1ccccc1)C2` (stereo not given): the viability was 86% in experiment [1]; 86% (inactive) in experiment [3]; 108% (inactive) in experiment [4]; 90.5% (inactive) in experiment [5]; 91.3% in experiment [6] (setting [9]); 90.5% in experiment [6] (setting [10]). The Her2 level in experiment [2] is 82.5% (inactive). Also, the differential viability (reversal) in experiment [6] (H69AR cells + 2 uM doxorubicin) is -0.815% (inactive). Besides, the inhibition was 3.11% (inactive) in experiment [7] and -3.77% (inactive) in experiment [8].
Take `C/C(N)=C(\C#N)C(=O)NCCc1ccccn1`: the viability in experiment [1] was 81%; in experiment [3] it was 81% (inactive); in experiment [4], 108% (inactive); in experiment [5], 114% (inactive); in experiment [6] (setting [9]), 107%; in experiment [6] (setting [10]), 114%. For the same compound, the Her2 level in experiment [2] is 102% (inactive). Also, in experiment [6] (H69AR cells + 2 uM doxorubicin), the differential viability (reversal) is 7.44% (inactive). In addition, the figures for the inhibition in experiment [7] and in experiment [8] were -1.45% (inactive) and 1.48% (inactive), respectively.
